Test results taken from ChEMBL document CHEMBL4152323, “N-(1,3,4-oxadiazol-2-yl)benzamide analogs, bacteriostatic agents against methicillin- and vancomycin-resistant bacteria” (Eur J Med Chem, 2018).
Calls of active or inactive are those of the source. The calls are words filed in the database; no cut-off is given here.

Key:
Staphylococcus aureus [1] = experiment: Potency index, ratio of methicillin MIC to test compound MIC for methicillin-resistant Staphylococcus aureus ATCC 33592; assay type: functional
Staphylococcus aureus [2] = experiment: Bactericidal activity against vancomycin-resistant Staphylococcus aureus VRS12 clinical isolate preincubated for 20 hrs followed by TSA plating and measured after 18 hrs; assay type: functional
Enterococcus faecium [3] = experiment: Bactericidal activity against vancomycin-resistant Enterococcus faecium ATCC 700221 clinical isolate preincubated for 20 hrs followed by TSA plating and measured after 18 hrs; assay type: functional
Method in brief: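 MBC: 4 μL from wells with no growth in the MIC plate (Brain Heart Infusion broth, 37 °C, at least 20 h) spotted onto Tryptic Soy Agar. Read after at least 18 h at 37 °C.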

Staphylococcus aureus [4] = experiment: Bactericidal activity against methicillin-resistant Staphylococcus aureus USA400 NRS123 clinical isolate preincubated for 20 hrs followed by TSA plating and measured after 18 hrs; assay type: functional
Staphylococcus aureus [5] = experiment: Bacteriostatic activity against methicillin-resistant Staphylococcus aureus USA700 NRS386 clinical isolate after 20 hrs by broth microdilution method; assay type: functional; conditions: USA700 NRS386, 20 h
Method in brief: (§1)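 Broth microdilution MIC over 128 to 1 μg/mL, run alongside methicillin, linezolid and vancomycin. MIC taken as the lowest concentration with no visible growth.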

Staphylococcus aureus [6] = experiment: Bactericidal activity against methicillin-resistant Staphylococcus aureus USA700 NRS386 clinical isolate preincubated for 20 hrs followed by TSA plating and measured after 18 hrs; assay type: functional
Staphylococcus aureus [7] = experiment: Bacteriostatic activity against methicillin-resistant Staphylococcus aureus USA800 NRS387 clinical isolate after 20 hrs by broth microdilution method; assay type: functional; conditions: USA800 NRS387, 20 h; method in brief: as §1
[8] = Ratio of non toxic concentration for human Caco2 cells to MIC for methicillin-resistant Staphylococcus aureus ATCC 33592; assay type: toxicity; conditions: Caco-2 cells
Staphylococcus aureus [9] = experiment: Bacteriostatic activity against methicillin-resistant Staphylococcus aureus USA400 NRS123 measured over 14 days by broth microdilution method
Staphylococcus aureus [10] = experiment: Bactericidal activity against methicillin-resistant Staphylococcus aureus USA300 NRS384 clinical isolate preincubated for 20 hrs followed by TSA plating and measured after 18 hrs; assay type: functional
Staphylococcus aureus [11] = experiment: Bacteriostatic activity against methicillin-resistant Staphylococcus aureus ATCC 33592 after 20 hrs by broth microdilution method; assay type: functional; conditions: ATCC 33592, 20 h; method in brief: as §1
Staphylococcus aureus [12] = experiment: Bactericidal activity against methicillin-resistant Staphylococcus aureus USA800 NRS387 clinical isolate preincubated for 20 hrs followed by TSA plating and measured after 18 hrs; assay type: functional
Pseudomonas aeruginosa = experiment: Bacteriostatic activity against Pseudomonas aeruginosa ATCC 15442 after 20 hrs by broth microdilution method; assay type: functional; conditions: ATCC 15442, 20 h
Method in brief: (§2)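 MIC by broth microdilution across 128 to 1 μg/mL in 96-well plates, 37 °C for at least 20 h. MIC is the lowest concentration with no visible growth.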

Staphylococcus aureus [13] = experiment: Bacteriostatic activity against methicillin-resistant Staphylococcus aureus USA300 NRS384 clinical isolate after 20 hrs by broth microdilution method; assay type: functional; conditions: USA300 NRS384, 20 h; method in brief: as §1
Caco-2 = experiment: Cytotoxicity against human Caco2 cells assessed as decrease in cell viability up to 128 ug/ml after 24 hrs by MTS assay; assay type: cell-based; conditions: caco-2, 24 h
Method in brief: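 Caco-2 cells were grown in DMEM with 20% FBS, 1X non-essential amino acids and penicillin-streptomycin at 37 °C, 5% CO2. Viability is % of DMSO-treated cells.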

Staphylococcus aureus [14] = experiment: Bacteriostatic activity against methicillin-resistant Staphylococcus aureus USA500 NRS385 clinical isolate after 20 hrs by broth microdilution method; assay type: functional; conditions: USA500 NRS385, 20 h; method in brief: as §1
Staphylococcus aureus [15] = experiment: Antibacterial activity against Staphylococcus aureus assessed as growth inhibition at 16 ug/ml after 24 hrs; assay type: functional, organism-based
Method in brief: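 S. aureus grown in Mueller Hinton Broth to early exponential phase, then exposed to compound (16 μg/mL; DMSO stocks 10 mg/mL) or DMSO in duplicate, 37 °C for 24 h. OD600 read; percent normalized OD600 = (X − media blank)/(DMSO control − media blank) × 100.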

Escherichia coli [16] = experiment: Bacteriostatic activity against Escherichia coli BW25113 after 20 hrs by broth microdilution method; assay type: functional; conditions: BW25113, 20 h; method in brief: as §2
Staphylococcus aureus [17] = experiment: Antibacterial activity against methicillin-resistant Staphylococcus aureus USA300 at 12 ug/ml preincubated for 24 hrs followed by agar plating and measured after 18 to 20 hrs by time-kill assay relative to control; assay type: functional
Enterococcus faecium [18] = experiment: Bacteriostatic activity against vancomycin-resistant Enterococcus faecium ATCC 700221 clinical isolate after 20 hrs by broth microdilution method; assay type: functional; conditions: ATCC 700221, 20 h
Method in brief: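 Broth microdilution MIC over 128 to 1 μg/mL in Brain Heart Infusion broth, 37 °C for at least 20 h. MIC taken as the lowest concentration with no visible growth.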

Staphylococcus aureus [19] = experiment: Bactericidal activity against vancomycin-intermediate Staphylococcus aureus NRS1 clinical isolate preincubated for 20 hrs followed by TSA plating and measured after 18 hrs; assay type: functional
Staphylococcus aureus [20] = experiment: Bactericidal activity against methicillin-resistant Staphylococcus aureus NRS119 clinical isolate preincubated for 20 hrs followed by TSA plating and measured after 18 hrs; assay type: functional
Staphylococcus aureus [21] = experiment: Bacteriostatic activity against methicillin-resistant Staphylococcus aureus USA400 NRS123 clinical isolate after 20 hrs by broth microdilution method; assay type: functional; conditions: USA400 NRS123, 20 h; method in brief: as §1
Staphylococcus aureus [22] = experiment: Bactericidal activity against methicillin-resistant Staphylococcus aureus USA500 NRS385 clinical isolate preincubated for 20 hrs followed by TSA plating and measured after 18 hrs; assay type: functional
Staphylococcus aureus [23] = experiment: Ratio of MIC for methicillin-resistant Staphylococcus aureus USA400 NRS123 measured after 10th to 14th passage to MIC for methicillin-resistant Staphylococcus aureus USA400 NRS123 measured prior 10th to 14th passage; assay type: functional
Method in brief: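 MRSA USA400 (NRS123) passaged serially, once a day, over 14 passages in two weeks. Broth microdilution MIC of test agent and ciprofloxacin measured after each passage. A four-fold MIC shift taken as resistance.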

Listeria monocytogenes = experiment: Bacteriostatic activity against Listeria monocytogenes ATCC 19115 after 20 hrs by broth microdilution method; assay type: functional; conditions: ATCC 19115, 20 h; method in brief: as §2
Enterococcus faecalis [24] = experiment: Bacteriostatic activity against vancomycin-resistant Enterococcus faecalis ATCC 51575 after 20 hrs by broth microdilution method; assay type: functional; conditions: ATCC 51575, 20 h; method in brief: as §1
Acinetobacter baumannii = experiment: Bacteriostatic activity against Acinetobacter baumannii ATCC 19606 after 20 hrs by broth microdilution method; assay type: functional; conditions: ATCC 19606 = CIP 70.34 = JCM 6841, 20 h; method in brief: as §2
Staphylococcus aureus [25] = experiment: Bacteriostatic activity against methicillin-resistant Staphylococcus aureus NRS119 clinical isolate after 20 hrs by broth microdilution method; assay type: functional; conditions: NRS119, 20 h; method in brief: as §1
Staphylococcus aureus [26] = experiment: Bacteriostatic activity against vancomycin-intermediate Staphylococcus aureus NRS1 clinical isolate after 20 hrs by broth microdilution method; assay type: functional; conditions: NRS1, 20 h; method in brief: as §1
Enterococcus faecalis [27] = experiment: Potency index, ratio of vancomycin MIC to test compound MIC for vancomycin-resistant Enterococcus faecalis ATCC 51575
Staphylococcus aureus [28] = experiment: Bacteriostatic activity against vancomycin-resistant Staphylococcus aureus VRS12 clinical isolate after 20 hrs by broth microdilution method; assay type: functional; conditions: VRS12, 20 h; method in brief: as §1
Klebsiella pneumoniae = experiment: Bacteriostatic activity against Klebsiella pneumoniae BAA 1706 after 20 hrs by broth microdilution method; assay type: functional; conditions: BAA 1706, 20 h; method in brief: as §2
Staphylococcus aureus [29] = experiment: Antibacterial activity against methicillin-resistant Staphylococcus aureus USA300 in BALB/c mouse wound infection model assessed as reduction in bacterial burden in wound at 2% administered topically bid for 5 days relative to control; assay type: functional; parameters: scale not given: the % may be the effect or the level left
Method in brief: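 Female BALB/c mice, eight weeks old, n = 5 per group, injected intradermally with 40 μL of 1.32×10^9 CFU/mL MRSA USA300. Once an abscess or open wound formed, it was treated topically twice daily for five days with 2% agent in petroleum jelly, with vehicle as control. Wound tissue excised 12 h after the last dose, homogenized in PBS, diluted and plated on mannitol salt agar for 16 h or more at 37 °C. CFU reduction calculated against vehicle.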

Escherichia coli [30] = experiment: Bacteriostatic activity against AcrAB-tolC deficient Escherichia coli JW5503-1 after 20 hrs by broth microdilution method; assay type: functional; conditions: JW5503-1, 20 h; method in brief: as §2
[31] = Ratio of non toxic concentration for mouse J774 cells to MIC for methicillin-resistant Staphylococcus aureus ATCC 33592; assay type: toxicity
Enterococcus faecalis [32] = experiment: Bacteriostatic activity against Enterococcus faecalis ATCC 29212 after 20 hrs by broth microdilution method; assay type: functional; conditions: ATCC 29212, 20 h; method in brief: as §1
J774 = experiment: Cytotoxicity against mouse J774 cells assessed as decrease in cell viability up to 128 ug/ml after 24 hrs by MTS assay; assay type: cell-based; conditions: j774, 24 h
Staphylococcus aureus [33] = experiment: Bacteriostatic activity against Staphylococcus aureus ATCC 25923 after 20 hrs by broth microdilution method; assay type: functional; conditions: ATCC 25923, 20 h; method in brief: as §1

## C[C@@H]1C[C@H](C)CN(S(=O)(=O)c2ccc(C(=O)Nc3nnc(-c4cccs4)o3)cc2)C1 (mixture of isomers)
Staphylococcus aureus [1]
  Ratio: > 64
Staphylococcus aureus [2]
  MBC: > 128 µg/mL
Enterococcus faecium [3]
  MBC: 128 µg/mL
Staphylococcus aureus [4]
  MBC: > 128 µg/mL
Staphylococcus aureus [5]
  MIC: 2 µg/mL
Staphylococcus aureus [6]
  MBC: > 128 µg/mL
Staphylococcus aureus [7]
  MIC: 2 µg/mL
[8]
  selectivity ratio: 63
Staphylococcus aureus [9]
  Activity: Active
Staphylococcus aureus [10]
  MBC: > 128 µg/mL
Staphylococcus aureus [11]
  MIC: 2 to 4 µg/mL
Staphylococcus aureus [12]
  MBC: > 128 µg/mL
Pseudomonas aeruginosa
  MIC: > 128 µg/mL
Staphylococcus aureus [13]
  MIC: 2 µg/mL
Caco-2
  Activity: Non-Toxic
Staphylococcus aureus [14]
  MIC: 2 µg/mL
Staphylococcus aureus [15]
  growth inhibition (GI): Active
Escherichia coli [16]
  MIC: > 128 µg/mL
Staphylococcus aureus [17]
  Activity: 2.01 deltalog10CFU/ml
Enterococcus faecium [18]
  MIC: 2 µg/mL
Staphylococcus aureus [19]
  MBC: > 128 µg/mL
Staphylococcus aureus [20]
  MBC: > 128 µg/mL
Staphylococcus aureus [21]
  MIC: 2 µg/mL
Staphylococcus aureus [22]
  MBC: > 128 µg/mL
Staphylococcus aureus [23]
  Ratio: 1
Listeria monocytogenes
  MIC: 4 µg/mL
Enterococcus faecalis [24]
  MIC: 4 µg/mL
Acinetobacter baumannii
  MIC: 128 µg/mL
Staphylococcus aureus [25]
  MIC: 2 µg/mL
Staphylococcus aureus [26]
  MIC: 2 µg/mL
Enterococcus faecalis [27]
  Ratio: >32
Staphylococcus aureus [28]
  MIC: 2 µg/mL
Klebsiella pneumoniae
  MIC: > 128 µg/mL
Staphylococcus aureus [29]
  Activity: 72.41%
Escherichia coli [30]
  MIC: 2 µg/mL
[31]
  selectivity ratio: 63
Enterococcus faecalis [32]
  MIC: 4 µg/mL
J774
  Activity: Non-Toxic
Staphylococcus aureus [33]
  MIC: 2 to 4 µg/mL
